# Compound activity deposited in PubChem BioAssay by Broad Institute.
# SR-BI DiI inh: mouse SR-BI HDL lipid transfer inhibition; inhibition, % at 12.5 µM; actives 0.96% (n = 320,000); ldlA[mSR-BI] CHO cells, DiI-HDL uptake fluorescence, 3 h; Q61009;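 active means mean replicate inhibition of at least 70% and a set share of replicates each scoring 70 or more; inconclusive means meets just one of the two criteria; inactive means fails both criteria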;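 further: 0% = median of neutral control wells and 100% = median of positive control wells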
# SR-BI DiI-HDL act: activators of SR-BI mediated HDL lipid uptake. CHO ldlA[mSR-BI] cells, DiI-HDL uptake fluorescence, 3 h; 100 = double the neutral-control signal. activation, % at 12.5 µM. actives 0.096% (n = 320,000);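 active means mean replicate activation of at least 60% and every replicate at or above 60%; inconclusive means mean or all-replicate condition met, but not both; inactive means mean below 60% and not all replicates reaching 60%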;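 further: 0% = median plate neutral-control signal and 100% = twice that signal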
#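 Assay system: CHO ldlA[mSR-BI] cells, LDL receptor-null, SR-BI overexpressing; medium: Ham's F12 with 0.5% BSA, HEPES 25 mM, pH 7.4; also added: DiI-HDL 10 µg/mL; timing: 3 h uptake period with compound, 37 °C; signal: DiI fluorescence, bottom read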
# dFosB act: mouse delta FosB homodimer activation | P13346 | purified delta FosB, TAMRA-CDK5 oligo fluorescence polarization; percent of positive-control signal above neutral wells | activation, % at 25 µM | actives 0.99% (n = 340,000) | AID 493131;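 active means mean activation above about 17%, with every replicate also reaching it, limit read from the data, passing the limit was not always enough; inconclusive means only one of the two conditions met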
# Target sequence (P13346 whole entry, looked up): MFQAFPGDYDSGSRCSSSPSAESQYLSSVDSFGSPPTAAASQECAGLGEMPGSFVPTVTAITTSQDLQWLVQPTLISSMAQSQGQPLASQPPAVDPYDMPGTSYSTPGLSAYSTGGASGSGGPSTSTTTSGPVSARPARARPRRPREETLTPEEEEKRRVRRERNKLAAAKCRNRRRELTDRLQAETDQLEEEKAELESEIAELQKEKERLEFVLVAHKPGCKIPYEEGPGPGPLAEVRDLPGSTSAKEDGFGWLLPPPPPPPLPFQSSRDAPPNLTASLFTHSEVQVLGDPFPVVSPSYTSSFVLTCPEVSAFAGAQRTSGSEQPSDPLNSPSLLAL
# CDK5 inh: blocks human CDK5/p35 kinase activity. inhibition, % at 10 µM. actives 0.01% (n = 330,000). AID 488839. Q00535+Q15078. Recombinant CDK5/p35, ADP-Glo luminescence, 60 min;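 active means highest replicate inhibition of at least 50% and at least 75% of replicates reaching 50%; inconclusive means only one of the two criteria met; inactive means both criteria failed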;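 further: plate controls were DMSO neutral control for no effect and GW8510 at 10 µM for full effect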
# The depositor's hits bear a star; ? = inconclusive; . = no result shown. Most compounds without a hit are left out; they make up all but 2% or so of the library.
SMILES,SR-BI DiI inh,SR-BI DiI-HDL act,dFosB act,CDK5 inh
COc1ccc(Cl)cc1NC(=O)C1Cc2ccccc2CN1S(C)(=O)=O (stereo not drawn),16,-16,-11,9
Cc1ccc(C(=O)Nc2ccc(C(=O)N/N=C/c3ccccn3)cc2)cc1,76*,-76,-7,-1
Cc1cc(Nc2ccc(Cl)cc2)nc(NCc2ccccc2)n1,-21,21,38*,2
COc1cccc(/C=N/NC(=O)c2c(C)nc3ccc(Br)cn23)c1O,100*,-100,9,3
COc1cccc(-c2c(-c3cc(OC)cc(OC)c3)n(C)c3ccc(-c4ccc5cc[nH]c5c4)cc23)c1,68,-68,-2,0
COc1ccc(Cl)cc1NC(=O)c1cc(-c2ccccc2O)n[nH]1,90*,-90,5,0
O=[N+]([O-])c1ccc(-c2nc(Nc3ccc(O)cc3)c3ccccc3n2)cc1,91*,-91,2,-3
Cc1ccc(C)c(Cn2c(O)c(N=NC(=S)Nc3ccccc3F)c3ccccc32)c1,84*,-84,-13,-1
CC(=O)Nc1cccc(NC(=O)c2cc(-c3cccnc3)nc3ccc(Br)cc23)c1,33,-33,-17,-1
Cc1ccc(N2C(=O)CN(Cc3ccccc3)C2=S)cc1C,.,.,-12,1
CN(C)C(CNC(=O)c1ccc(C(F)(F)F)cc1)c1ccco1 (stereo not drawn),-26,.,0,0
CCC1=NN(C(=O)c2ccccc2O)C(O)(c2ccccc2)C1 (stereo not drawn),120*,-120,-6,-2
COc1ccc(-n2nc(C(=O)NCC(=O)Nc3cc(OC)c(OC)c(OC)c3)c3ccccc3c2=O)cc1Cl,.,.,21*,1
CCOc1ccc(NC(=O)CN(C)C(=O)c2ccc(-c3ccc(C(C)=O)cc3)o2)cc1OCC,23,-23,3,0
CC[C@H](C)[C@@H](C(=O)NCCCCCCCCCCC(=O)N1CCN(C(=O)OC(C)(C)C)CC1)n1cc(CCCCCNC(=O)OC(C)(C)C)nn1,71*,-71,-4,2
COc1ccc(Cl)cc1NC(=O)NC1CCCCC1,19,-19,5,1
Cc1ccc(NC(=O)c2sc3nc(N4CCOCC4)c4c(c3c2N)CC(C)(C)OC4)cc1,26,-26,-2,1
Cc1ccc(OCC(=O)N/N=C\c2ccc(C)o2)c([N+](=O)[O-])c1,-10,10,-10,-1
O=C(Nc1cc(Cl)ccc1Cl)C1CC(=O)N(c2ccccc2)C1 (stereo not drawn),-1,1,20*,0
COc1ccc(C(=O)Nc2nc(C)c(C)s2)cc1OC,79*,-79,2,1
Cc1ccc(NS(=O)(=O)c2ccc(C(=O)NCCCN3CCCC3=O)cc2)cc1,-8,8,-3,0
CC1=C(C(N)=O)C(c2ccccn2)n2nc(SCc3ccccc3Cl)nc2N1 (stereo not drawn),-2,2,3,1
Cc1cc(C(=O)OCC(=O)NC(C)c2ccccc2)c(C)o1 (stereo not drawn),1,-1,-4,0
O=C(CN1CCN(C(=O)c2ccccc2)CC1)Nc1cccc(S(=O)(=O)N2CCCC2)c1,-10,10,-7,0
O=C(COc1ccc(Cl)cc1Br)NC(=O)NC1CCCC1,34,-34,-6,-1
SMILES,SR-BI DiI inh,SR-BI DiI-HDL act,dFosB act,CDK5 inh
O=C(Nc1ccccc1N1CCOCC1)c1cc2c(s1)CCCCC2,57,-57,-2,7
COC(=O)c1ccccc1CSc1nsc(/C=C/N(C)C)c1C#N,101*,-101,-8,1
CC(=O)Nc1ccc(S(=O)(=O)N(C)CC(=O)Nc2cccc(S(=O)(=O)N3CCCC3)c2)cc1,-29,29,-13,1
COc1ccccc1/C=N/NC(=O)c1ccc(CN2C(=O)c3cccc4cccc2c34)cc1,89*,-89,-1,-2
Cc1ccc(S(=O)(=O)N(C)c2ccc(OCC(=O)Nc3cccc(-n4cnnn4)c3C)cc2)cc1,84*,-84,-15,0
NC(=S)N/N=C/c1ccc(-c2cc(Cl)c(Cl)cc2Cl)o1,82*,-82,3,1
O=C(COC(=O)c1cc([N+](=O)[O-])ccc1N1CCOCC1)c1ccc(F)cc1,84*,-84,-3,-1
Cc1ccc(-n2ncc3c(=O)n(CC(=O)Nc4cccc(Cl)c4)cnc32)cc1C,-18,18,42*,1
CC[N+](CC)(CC)CCOc1ccc(/C=C/c2ccccc2)cc1,19,-19,5,-4
Cc1cc(NC(=O)c2ccc(C)s2)n(-c2nc3ccccc3[nH]2)n1,72*,-72,-28,-1
COc1cc(/C=N/NC(=O)c2ccc(COc3ccccc3Cl)o2)cc(Br)c1O,-8,8,34*,-3
Cc1ccc(CN2CCC(n3nccc3NC(=O)CCOc3ccccc3)CC2)o1,-13,13,-6,0
Cc1c(C)c(C)c(C(=O)c2ccc(NC(=O)c3ccccc3C(=O)O)cc2)c(C)c1C,-3,3,-7,0
COc1ccc(C(=O)N2CCN(c3ccc(NC(=O)c4ccco4)cc3)CC2)cc1,9,-9,1,2
COc1ccc(Br)cc1CN(C)C(C)C(=O)Nc1cc([N+](=O)[O-])ccc1OC (stereo not drawn),39,-39,-5,1
COc1cccc2cc(/C(=N/O)c3ccccc3)oc12,1,-1,-21,1
COc1ccc(NC(=O)c2cc(Cl)ccc2NC(=O)c2ccco2)c(OC)c1,74*,-74,13,-6
COc1ccc(CC(=O)OCC(=O)Nc2cccc(C(C)=O)c2)cc1OC,-13,13,-10,0
COc1cc(-c2noc(C)c2/C=C/c2cccc([N+](=O)[O-])c2)cc(OC)c1OC,81*,-81,-1,0
C/C(=N\Nc1ccc([N+](=O)[O-])cc1)c1cccc(N)c1,-3,3,0,-2
Oc1ccccc1N=Cc1c(O)ccc2ccccc12,80*,-80,-19,0
Cc1ccc(-c2nc(NC(=O)c3cc(C(C)(C)C)nn3C)sc2C)cc1Cl,73*,-73,-8,-1
Cc1nnsc1C(=O)N/N=C/c1ccc2ccccc2c1O,126*,-126,-2,1
CN(Cc1ccc(C(C)(C)C)cc1)C(=O)c1ccc2c(=O)n3c(nc2c1)CCC3,37,-37,-15,0
NC(=S)N/N=C/c1ccc(-c2cccc([N+](=O)[O-])c2)o1,78*,-78,-14,-1
SMILES,SR-BI DiI inh,SR-BI DiI-HDL act,dFosB act,CDK5 inh
COc1ccc(CNCc2cccc3ccccc23)cc1,-5,5,-4,-6
COc1ccc(Nc2ccnc3ccccc23)cc1,-2,2,5,1
N#Cc1sc2nc(-c3cccs3)cc(-c3ccc(F)cc3)c2c1N,82*,-82,-6,-1
O=[N+]([O-])c1ccc(O)c(/C=N/Nc2ccc(Cl)nn2)c1,106*,-106,5,-5
Cc1[nH]c2ccccc2c1/C=N/n1cnnc1,-29,29,0,-1
CN(C)CCN(C(=O)c1ccc2ccccc2c1)c1nc2ccc(F)cc2s1,17,-17,26*,0
O=C(Nc1nc2c(s1)CCCC2)c1cc(-c2ccncc2)nc2ccccc12,76*,-76,4,1
